High-throughput results as filed in PubChem.
Hits are enriched below; roughly 2.1% of the tested compounds scored in any of these assays.
PP5 inh = PP5 phosphatase inhibitors, primary screen, biochemical, fluorescence; inhibition, % at 6.7 µM; purified PP5c, OMFP substrate fluorescence; Serine/threonine-protein phosphatase 5 (Homo sapiens), P53041; AID 1987, 2009; actives 0.18% (n = 320,000);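 active means inhibition above the campaign's mean inhibition across all tested compounds plus 3 SD, cut at about 9.5% in these data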;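 further: 0% = DMSO only and 100% = 100 µM cantharidin control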
Apaf1 inhib = inhibitors of human Apaf-1 apoptosome, primary screen, biochemical, DEVD-Rh110 fluorescence, uHTS; Apoptotic protease-activating factor 1 (Homo sapiens), O14727; reconstituted apoptosome caspase-3 activity; inhibition, % at 20 µM; actives 0.71% (n = 330,000); AID 489030, 2010; active means inhibition of at least 40% at 20 µM;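 further: plate controls were DMSO wells for no effect and DEVD-CHO caspase inhibitor wells for full effect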
Target sequence (O14727 whole entry, looked up): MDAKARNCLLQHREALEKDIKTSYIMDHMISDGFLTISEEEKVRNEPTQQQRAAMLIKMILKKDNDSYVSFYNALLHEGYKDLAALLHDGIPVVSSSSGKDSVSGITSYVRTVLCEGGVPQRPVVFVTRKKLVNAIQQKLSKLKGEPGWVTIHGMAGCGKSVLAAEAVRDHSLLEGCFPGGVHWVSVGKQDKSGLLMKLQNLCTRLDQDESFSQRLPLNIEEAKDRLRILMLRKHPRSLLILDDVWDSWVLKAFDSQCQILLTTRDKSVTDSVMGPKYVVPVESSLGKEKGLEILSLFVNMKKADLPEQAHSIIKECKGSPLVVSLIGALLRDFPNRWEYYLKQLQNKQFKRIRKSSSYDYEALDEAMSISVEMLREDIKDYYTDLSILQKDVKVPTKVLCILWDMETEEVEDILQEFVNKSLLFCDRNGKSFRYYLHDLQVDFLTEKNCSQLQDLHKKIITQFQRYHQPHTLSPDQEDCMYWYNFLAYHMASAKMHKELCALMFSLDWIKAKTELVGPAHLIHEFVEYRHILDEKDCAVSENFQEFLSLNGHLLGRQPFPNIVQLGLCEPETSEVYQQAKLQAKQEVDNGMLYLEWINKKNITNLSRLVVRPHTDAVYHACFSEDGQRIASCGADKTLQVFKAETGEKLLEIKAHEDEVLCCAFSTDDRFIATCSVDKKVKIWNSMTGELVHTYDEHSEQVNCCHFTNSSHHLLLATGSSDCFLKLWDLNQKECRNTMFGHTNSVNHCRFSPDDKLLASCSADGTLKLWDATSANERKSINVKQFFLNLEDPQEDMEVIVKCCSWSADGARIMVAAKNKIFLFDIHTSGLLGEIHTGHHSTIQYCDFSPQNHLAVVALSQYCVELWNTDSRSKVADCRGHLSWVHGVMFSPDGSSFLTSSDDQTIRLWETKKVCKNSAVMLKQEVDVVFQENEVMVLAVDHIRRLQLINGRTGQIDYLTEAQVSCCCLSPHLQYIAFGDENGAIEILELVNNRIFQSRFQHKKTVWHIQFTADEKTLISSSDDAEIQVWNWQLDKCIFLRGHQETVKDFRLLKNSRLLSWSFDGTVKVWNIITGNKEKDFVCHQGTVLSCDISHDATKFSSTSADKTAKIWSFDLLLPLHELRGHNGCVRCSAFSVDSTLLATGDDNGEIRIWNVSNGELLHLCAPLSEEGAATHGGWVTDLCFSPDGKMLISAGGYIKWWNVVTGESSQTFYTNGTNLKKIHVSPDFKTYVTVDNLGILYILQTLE
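Material: reconstituted apoptosome with Apaf-1, cytochrome c, caspase-9, procaspase-3, dATP / Buffer or medium: pH 7.5 Hepes buffer with CHAPS, BSA, DTT / Also added: cytochrome c with DEVD-Rh110 / Schedule: compound with Apaf-1, dATP, procaspase-3 30 min, then 50 min reaction, room temperature / Technique: rhodamine 110 fluorescence at Ex 480/Em 540 nm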
TDP2 absorb = human TDP2 enzyme inhibitors, primary screen, biochemical, epi absorbance, recombinant enzyme | Tyrosyl-DNA phosphodiesterase 2 (Homo sapiens), O95551 | T5PNP hydrolysis, p-nitrophenol absorbance 415 nm | inhibition, % at 12.8 µM | actives 0.34% (n = 370,000);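 active means inhibition above the mean of all tested compounds plus 3 SD, set per campaign, cut at about 25% in these data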;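 further: 0% = DMSO with enzyme and 100% = buffer with substrate but no TDP2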
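Read-out basis: percent inhibition. System: recombinant human TDP2. Buffer or medium: Mg2+-containing Tris-HCl buffer, pH 7.5. Repeats: single replicate. Timing: reaction 2 h, 37 °C. Benchmarks: high control without enzyme, low control DMSO plus TDP2. Probe or stimulus: 5 mM T5PNP. Doses: 12.8 µM only. Measured by: epi absorbance of p-nitrophenol freed from T5PNP by hydrolysis.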
PP1 inh = PP1-alpha phosphatase inhibitors, primary screen, counter-screen for PP5 inhibitor project, biochemical, fluorescence, OMFP substrate, single point; Serine/threonine-protein phosphatase PP1-alpha catalytic subunit (Homo sapiens), P62136; purified PP1alpha; actives 0.9% (n = 320,000); inhibition, % at 6.7 µM;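 active means inhibition above the mean inhibition of all tested compounds plus 3 SD, computed separately for each screening campaign, cut at about 15% in these data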
GSTO1 counter = inhibitors of recombinant GSTO1, primary screen, counter-screen for RBBP9 inhibitor project, biochemical, fluorescence polarization; actives 1.1% (n = 300,000); inhibition, % at 5.96 µM; activity-based probe fluorescence polarization; AID 1974, 2009; Glutathione S-transferase omega-1 (Homo sapiens), P78417;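 active means inhibition above the campaign mean inhibition plus 3 SD, cut at about 35% in these data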;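 further: 0% = GSTO1-1 with DMSO and 100% = wells lacking GSTO1-1 enzyme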
GSTO1 inh conf = GSTO1 inhibitor hit confirmation, counter-screen for RBBP9 inhibitor project, biochemical, fluorescence polarization, triplicate; inhibition, % at 5.96 µM; shares compounds with GSTO1 counter; recombinant GSTO1, probe fluorescence polarization; actives 54% (n = 2,400);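 active means inhibition above the primary screen's cutoff, its mean inhibition plus 3 SD, cut at about 35% in these data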;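 further: loss of polarization as inhibitors block binding of rhodamine sulfonate ester activity probe; 0% = GSTO1 with DMSO and 100% = wells lacking GSTO1 enzyme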
GSTO1 recomb ABPP = inhibitors of purified human GSTO1, late-stage follow-up, biochemical, gel ABPP, SE-Rh probe, percent inhibition. shares compounds with GSTO1 counter. recombinant GSTO1, gel ABPP SE-Rh probe fluorescence. inhibition, % at 1 µM. actives 30% (n = 130). AID 463110, 2010;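 active means inhibition of the enzyme GSTO1 above about 75%, limit read from the data; inactive means inhibition below that limit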
Starred values were filed as active, the others as inactive.

What do the screens show for `COC(=O)C1C2c3ccccc3C(c3ccccc32)C1(C)C(=O)OC` (centres undefined)?
TDP2 absorb: -12

Results for Cc1ccc(OC(=O)N(C)C[C@H]2OCc3cnnn3CCCC(=O)N([C@H](C)CO)C[C@H]2C)cc1 ?
TDP2 absorb: 2

What do the screens show for `CCN(CC)c1ccc(N=Cc2c(O)n(-c3ccccc3)c(=O)[nH]c2=O)cc1`?
PP5 inh: -1; Apaf1 inhib: -10; TDP2 absorb: 1; PP1 inh: -3; GSTO1 counter: 42*; GSTO1 inh conf: 8

What do the screens show for `O=C(Nc1ccccc1)c1c(O)[nH]c(=S)[nH]c1=O`?
PP5 inh: -6; Apaf1 inhib: 12; TDP2 absorb: 4; PP1 inh: 16*; GSTO1 counter: 3

How did O=S(=O)(c1ccc(Cl)cc1)N1Cc2cc(Br)ccc2-n2nncc2C1 do in these assays?
TDP2 absorb: 1

How did CC(C)C(NC(=O)OCc1ccccc1)P(=O)(Oc1ccccc1)Oc1ccccc1 (centres undefined) do in these assays?
TDP2 absorb: -7

How did Cc1nc(Cl)sc1C(=O)Nc1ccc2ccccc2c1 do in these assays?
PP5 inh: 3; Apaf1 inhib: -2; TDP2 absorb: 5; PP1 inh: 1; GSTO1 counter: 55*; GSTO1 inh conf: 54*

How did CCOC(=O)C(NC(=O)CCl)(Nc1ccc(C(O)(C(=O)OCC)C(F)(F)F)cc1)C(F)(F)F (centres undefined) do in these assays?
PP5 inh: 1; Apaf1 inhib: 11; TDP2 absorb: 1; PP1 inh: -5; GSTO1 counter: 53*; GSTO1 inh conf: 74*

Results for O=c1c2ccccc2nc(SCC2CCCCO2)n1-c1ccccc1 (centres undefined) ?
PP5 inh: 1; Apaf1 inhib: 10; TDP2 absorb: -5; PP1 inh: 3; GSTO1 counter: 3

How did NC(Cc1ccccc1)[P+](=O)O (centres undefined) do in these assays?
TDP2 absorb: 5

Results for Nc1c(C(=O)OC2CCCCC2)c2nc3ccccc3nc2n1CC1CCCO1 (centres undefined) ?
PP5 inh: 6; Apaf1 inhib: 32; TDP2 absorb: 20; PP1 inh: 4; GSTO1 counter: 42*; GSTO1 inh conf: -2

Results for COC(=O)C1=C(c2ccc(Cl)c(C(F)(F)F)c2)C[C@@H]2CC[C@H]1N2C(=O)NCCCOC(C)C ?
PP5 inh: 1; Apaf1 inhib: 23; PP1 inh: -1

What do the screens show for `Cc1ccccc1N1C(=O)NC(=O)/C(=C\c2ccc3c(c2)CCCN3Cc2ccccc2)C1=O`?
PP5 inh: 1; Apaf1 inhib: 14; TDP2 absorb: -1; PP1 inh: 3; GSTO1 counter: 14

How did COc1ccc2c3c([nH]c2c1)[C@H](C=C(C)C)N1C(=O)[C@@H]2CCCN2C(=O)[C@@H]1C3 do in these assays?
TDP2 absorb: 2

What do the screens show for `C=CCN1C(=O)NC(=O)/C(=C\c2ccc(-c3ccccc3[N+](=O)[O-])o2)C1=O`?
PP5 inh: 1; Apaf1 inhib: -8; TDP2 absorb: 12; PP1 inh: 0; GSTO1 counter: 17

Results for CC(C)[C@H]1C(=O)N2CCC[C@H]2[C@]2(O)O[C@](NC(=O)[C@@H]3C=C4c5cccc6[nH]cc(c56)C[C@H]4N(C)C3)(C(C)C)C(=O)N12 ?
PP5 inh: 5; Apaf1 inhib: 95*; PP1 inh: 1; GSTO1 counter: 59*; GSTO1 inh conf: 5

What do the screens show for `CC(C)CCOC(=O)c1c(N)n(CC2CCCO2)c2nc3ccccc3nc12` (centres undefined)?
PP5 inh: 5; Apaf1 inhib: 24; TDP2 absorb: -6; PP1 inh: 3; GSTO1 counter: 53*; GSTO1 inh conf: -2

What do the screens show for `COc1ccc2c(c1)[nH]c1c(C)nccc12`?
PP5 inh: 2; Apaf1 inhib: 7; TDP2 absorb: 9; PP1 inh: -1; GSTO1 counter: -2

What do the screens show for `Cc1ccc(S(=O)(=O)N2CC2(C)CCl)cc1` (centres undefined)?
PP5 inh: -2; Apaf1 inhib: -21; TDP2 absorb: -18; PP1 inh: -5; GSTO1 counter: 44*; GSTO1 inh conf: 67*; GSTO1 recomb ABPP: 11

What do the screens show for `Cn1ccc(NC(=O)CCl)n1`?
PP5 inh: 3; Apaf1 inhib: -11; TDP2 absorb: 10; PP1 inh: -3; GSTO1 counter: 62*; GSTO1 inh conf: 85*

How did Cc1cc(=O)[nH]c(CCl)n1 do in these assays?
PP5 inh: -2; Apaf1 inhib: 2; TDP2 absorb: 5; PP1 inh: -2; GSTO1 counter: 67*; GSTO1 inh conf: 90*; GSTO1 recomb ABPP: 14

Results for COc1cccc(N2C(=O)NC(=O)/C(=C/c3ccc([N+](=O)[O-])s3)C2=O)c1 ?
PP5 inh: 3; Apaf1 inhib: 11; TDP2 absorb: -1; PP1 inh: 1; GSTO1 counter: 44*; GSTO1 inh conf: 36*

Results for CN(C)[C@@H]1C(=O)C(C(N)=O)=C(O)[C@@]2(O)C(=O)C3=C(O)c4c(O)ccc(Cl)c4[C@@](C)(O)[C@H]3C[C@@H]12 ?
PP5 inh: 3; TDP2 absorb: -5; PP1 inh: 6; GSTO1 counter: 45*

How did O=c1[nH]c(O)c(C=NCCc2ccccc2)c(=O)[nH]1 do in these assays?
PP5 inh: 0; Apaf1 inhib: -12; TDP2 absorb: -7; PP1 inh: -2; GSTO1 counter: 0

Results for CN(C)[C@@H]1C(=O)C(C(N)=O)=C(O)[C@@]2(O)C(=O)C3=C(O)c4c(O)cccc4[C@@](C)(O)C3C[C@@H]12 (some centres undefined) ?
PP5 inh: 0; Apaf1 inhib: -12; TDP2 absorb: 6; PP1 inh: 4; GSTO1 counter: 72*

How did CCCOC(=O)c1c(N)n(Cc2cccs2)c2nc3ccccc3nc12 do in these assays?
PP5 inh: 3; Apaf1 inhib: 29; TDP2 absorb: 9; PP1 inh: 2; GSTO1 counter: 42*; GSTO1 inh conf: -2

What do the screens show for `COC(=O)C1=C(c2cccc(C#N)c2)C[C@@H]2CC[C@H]1N2C(=O)NC1Cc2ccccc2C1`?
PP5 inh: 2; Apaf1 inhib: 4; TDP2 absorb: -4; PP1 inh: -1

What do the screens show for `O=C(Nc1nccs1)C(Cl)(Cl)Cl`?
PP5 inh: -3; Apaf1 inhib: 4; TDP2 absorb: 5; PP1 inh: 1; GSTO1 counter: 1
